According to ChEMBL document CHEMBL1156706, “Structure-activity relationships of novel heteroaryl-acrylonitriles as cytotoxic and antibacterial agents” (Eur J Med Chem, 2008):
Values after ≈ are worked out from the molar mass of the structure shown.

What was measured:
RT-4 = test: Cytotoxicity against human RT4 cells after 96 hrs by microtiter assay; assay type: functional, cell-based; conditions: RT-4, 96 h
Method in brief: (§1)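 DSMZ cell lines in RPMI 1640 with 10% FCS. DMF stocks diluted 1000-fold into medium. Continuous exposure 96 h at 37 °C, 5% CO2. Adherent cells stained with crystal violet. IC50 (50% growth inhibition vs untreated control) obtained by least-squares fitting of dose–response curves, averaging 2–5 independent determinations.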

RT-112 = test: Cytotoxicity against human RT112 cells after 96 hrs by microtiter assay; assay type: functional, cell-based; conditions: RT-112, 96 h; method in brief: as §1
5637 = test: Cytotoxicity against human 5637 cells after 96 hrs by microtiter assay; assay type: functional, cell-based; conditions: Homo sapiens, 5637, 96 h; method in brief: as §1
[1] = Cytotoxicity against human KYSE70 cells after 96 hrs by microtiter assay; assay type: functional, cell-based; conditions: KYSE-70, 96 h; method in brief: as §1
KYSE-510 = test: Cytotoxicity against human KYSE510 cells after 96 hrs by microtiter assay; assay type: functional, cell-based; conditions: KYSE-510, 96 h; method in brief: as §1
[2] = Cytotoxicity against human KYSE520 cells after 96 hrs by microtiter assay; assay type: functional, cell-based; conditions: KYSE-520, 96 h; method in brief: as §1
YAPC = test: Cytotoxicity against human YAPC cells after 96 hrs by microtiter assay; assay type: functional, cell-based; method in brief: as §1
DAN-G = test: Cytotoxicity against human DAN-G cells after 96 hrs by microtiter assay; assay type: functional, cell-based; method in brief: as §1
SISO = test: Cytotoxicity against human SISO cells after 96 hrs by microtiter assay; assay type: functional, cell-based; method in brief: as §1
[3] = Cytotoxicity against human LCLC-103H cells after 96 hrs by microtiter assay; assay type: functional, cell-based; method in brief: as §1
MCF7 = test: Cytotoxicity against human MCF7 cells after 96 hrs by microtiter assay; assay type: functional, cell-based; conditions: MCF7, 96 h; method in brief: as §1
A-427 = test: Cytotoxicity against human A427 cells after 96 hrs by microtiter assay; assay type: functional, cell-based; conditions: A-427, 96 h; method in brief: as §1
Enterococcus hirae = test: Antibacterial activity against Enterococcus hirae NCTC 10541 after 24 hrs; assay type: functional, organism-based; conditions: NCTC 10541, 24 h
Method in brief: (§2)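 Overnight culture diluted in Mueller–Hinton broth to 10^5 CFU/ml. Compounds dissolved in DMSO and diluted twofold in broth over 0.24–62.5 […]. Tubes inoculated and incubated 24 h at 37 °C. MIC taken as the lowest concentration with no visible growth. Clear tubes were subcultured onto Mueller–Hinton agar, and MBC was taken as the minimal concentration killing the organisms after 24 h.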

Staphylococcus aureus = test: Antibacterial activity against Staphylococcus aureus NCTC 4163 after 24 hrs; assay type: functional, organism-based; conditions: NCTC 4163, 24 h; method in brief: as §2
[4] = system: Staphylococcus epidermidis; test: Antibacterial activity against Staphylococcus epidermis NCTC 14990 after 24 hrs; assay type: functional, organism-based; conditions: NCTC 14990, 24 h; method in brief: as §2
[5] = Aqueous solubility in phosphate buffered saline at pH 7.4 after 24 hrs; assay type: physicochemical
Method in brief: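 Solid added in excess to Dulbecco's PBS, pH 7.4, and stirred in the dark 24 h at room temperature. Suspension filtered through a 0.22 filter. Filtrate absorbance read at each compound's λmax, and dissolved concentration calculated from the extinction coefficient at that wavelength.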

Row | SMILES | IC50 (RT-4) | IC50 (RT-112) | IC50 5637 | IC50 [1] | IC50 (KYSE-510) | IC50 [2] | IC50 (YAPC) | IC50 (DAN-G) | IC50 (SISO) | IC50 [3] | IC50 (MCF7) | IC50 (A-427) | MIC (Enterococcus hirae) | MIC (Staphylococcus aureus) | MIC [4] | solubility at 24 h [5]
1 | N#C/C(=C\c1ccncc1)c1nc2ccccc2[nH]1 | 40.1 µM | 30.7 µM | 31.2 µM | 37.1 µM | > 40 µM | > 40 µM | > 40 µM | > 40 µM | > 40 µM | 19.7 µM | > 40 µM | 26.2 µM |  |  |  | 
2 | N#C/C(=C\c1ccccn1)c1nc2ccccc2[nH]1 | 2.68 µM | 4.73 µM | 2.28 µM | 6.82 µM | 3.67 µM | 10.5 µM | 6.58 µM | 3.67 µM | 1.91 µM | 7.42 µM | 8.14 µM | 2.84 µM | > 215 µM | > 215 µM | 215 µM (≈ 52.9 µg/mL) | 
3 | N#C/C(=C\c1csc(Br)c1)c1nc2ccccc2[nH]1 | > 40 µM | > 40 µM | > 40 µM | > 40 µM | > 40 µM | > 40 µM | > 40 µM | > 40 µM | > 40 µM | 22.8 µM | > 40 µM | > 40 µM |  |  |  | 
4 | N#C/C(=C\c1ccc([N+](=O)[O-])s1)c1nc2cccnc2[nH]1 | 0.33 µM | 0.62 µM | 0.17 µM | 0.38 µM | 0.74 µM | 0.32 µM | 0.3 µM | 0.62 µM | 0.53 µM | 0.11 µM | 0.2 µM | 0.11 µM | 210 µM (≈ 62.4 µg/mL) | 6.4 µM (≈ 1.9 µg/mL) | 3.2 µM (≈ 0.951 µg/mL) | 0.5 µM (≈ 0.149 µg/mL)
5 | N#C/C(=C\c1cccnc1)c1nc2ccccc2[nH]1 | 3.47 µM | 3.5 µM | 1.79 µM | 4.25 µM | 3.92 µM | 5.13 µM | 4.92 µM | 3.27 µM | 3.02 µM | 1.97 µM | 3.15 µM | 3.29 µM |  |  |  | 
6 | N#C/C(=C\c1ccccn1)c1nc2ccccc2s1 | 9.69 µM | 8.19 µM | 6.65 µM | 7.28 µM | 13 µM | 9.18 µM | 8.27 µM | 6.47 µM | 5.69 µM | 7.8 µM | 4.34 µM | 6.05 µM |  |  |  | 2 µM (≈ 0.527 µg/mL)
7 | N#C/C(=C\c1ccc([N+](=O)[O-])s1)c1nc2ccccc2s1 | 0.92 µM | 0.75 µM | 0.62 µM | 0.51 µM | 0.93 µM | 0.46 µM | 0.42 µM | 0.72 µM | 0.64 µM | 0.88 µM | 0.83 µM | 0.38 µM | > 200 µM | 12 µM (≈ 3.76 µg/mL) | 12 µM (≈ 3.76 µg/mL) | < 0.1 µM
8 | N#C/C(=C\c1ccsc1)c1nc2ccccc2[nH]1 | 7.82 µM | 13.3 µM | 14.1 µM | 16 µM | 23 µM | 14.6 µM | 28.9 µM | 15.7 µM | 23.8 µM | 3.75 µM | 14.4 µM | 6.39 µM |  |  |  | 
9 | S=P(N1CC1)(N1CC1)N1CC1 [THIOTEPA] | 18.3 µM | 3.4 µM | 2 µM | 5.4 µM | 4.31 µM | 6.44 µM | 2.66 µM | 1.66 µM | 1.4 µM | 6.97 µM | 3.23 µM | 1.58 µM |  |  |  | 
10 | N#C/C(=C\c1ccc([N+](=O)[O-])o1)c1nc2ccccc2o1 | 3.98 µM | 1.41 µM | 1.65 µM | 2.91 µM | 7 µM | 1.68 µM | 2.86 µM | 3 µM | 2.86 µM | 1.33 µM | 2.87 µM | 1.13 µM | > 222 µM | 111 µM (≈ 31.2 µg/mL) | 111 µM (≈ 31.2 µg/mL) | < 0.1 µM
11 | Cc1cc2nc(/C(C#N)=C/c3ccc([N+](=O)[O-])s3)[nH]c2cc1C | 0.14 µM | 0.12 µM | 0.05 µM | 0.05 µM | 0.12 µM | 0.06 µM | 0.04 µM | 0.2 µM | 0.1 µM | 0.03 µM | 0.13 µM | 0.02 µM |  |  |  | 
12 | N#C/C(=C\c1ccc([N+](=O)[O-])o1)c1nc2cccnc2[nH]1 | 1.76 µM | 1.11 µM | 1.08 µM | 1.33 µM | 5.46 µM | 1.58 µM | 1.02 µM | 1.81 µM | 0.72 µM | 0.41 µM | 1.39 µM | 0.75 µM |  |  |  | 1.4 µM (≈ 0.394 µg/mL)
13 | N#C/C(=C\c1ccc([N+](=O)[O-])o1)c1nc2ccccc2s1 | 4.3 µM | 1.78 µM | 2.37 µM | 2.38 µM | 5.44 µM | 2 µM | 2.25 µM | 3.84 µM | 2.5 µM | 1.47 µM | 3.33 µM | 1.21 µM | > 210 µM | > 210 µM | > 210 µM | 0.7 µM (≈ 0.208 µg/mL)
14 | N#C/C(=C\c1ccc([N+](=O)[O-])cc1)n1cnc2ccccc21 | 2.56 µM | 2.2 µM | 2.2 µM | 2.63 µM | 2.41 µM | 1.92 µM | 2.43 µM | 1.53 µM | 4.34 µM | 1.71 µM | 2.47 µM | 1.7 µM |  |  |  | 
15 | N#C/C(=C\c1ccccn1)c1nc2cccnc2[nH]1 | 10 µM | 8.18 µM | 3.9 µM | 8.14 µM | 13.9 µM | 7.98 µM | 8.89 µM | 7.97 µM | 5.53 µM | 7.37 µM | 8.28 µM | 5.15 µM |  |  |  | 28 µM (≈ 6.92 µg/mL)
16 | COc1ccc(/C=C(\C#N)c2nc3ccccc3[nH]2)s1 | 21.2 µM | 14.7 µM | 31.9 µM | 12.2 µM | 12 µM | 20.5 µM | > 40 µM | 13.8 µM | 36.8 µM | 5.24 µM | 13.2 µM | 7.19 µM |  |  |  | 
17 | N#C/C(=C\c1ccc([N+](=O)[O-])s1)c1nc2ccccc2o1 | 6.57 µM | 3.88 µM | 3.91 µM | 5.3 µM | 22.6 µM | 2.76 µM | 1.7 µM | 12.6 µM | 14.1 µM | 12.1 µM | 5.69 µM | 2.33 µM | > 210 µM | 210 µM (≈ 62.4 µg/mL) | 210 µM (≈ 62.4 µg/mL) | < 0.1 µM
18 | N#C/C(=C\c1cccc([N+](=O)[O-])c1)n1cnc2ccccc21 | 4.02 µM | 4.16 µM | 4.01 µM | 4.06 µM | 3.09 µM | 2.3 µM | 3.39 µM | 2.26 µM | 6.57 µM | 3.48 µM | 2.61 µM | 2.86 µM |  |  |  | 
19 | N[C@@H](Cc1ccc(N(CCCl)CCCl)cc1)C(=O)O [MELPHALAN] | 14.2 µM | 4.69 µM | 0.31 µM | 16.2 µM | 8.18 µM | 10.5 µM | 5.95 µM | 2.65 µM | 1 µM | 4 µM | 3.71 µM | 5.13 µM |  |  |  | 
20 | O=C(Cn1cnc2ccccc21)NC(O)c1ccc([N+](=O)[O-])o1 (stereo unspecified) | 31.2 µM | 3.9 µM | 5.91 µM | 5.57 µM | 9.49 µM | 5.14 µM | 5.66 µM | 4.18 µM | 3.22 µM | 1.78 µM | 5.37 µM | 5.9 µM |  |  |  | 
21 | O=C(Cn1cnc2ccccc21)NC(O)c1ccc([N+](=O)[O-])s1 (stereo unspecified) | 2.96 µM | 13.7 µM | 33.7 µM | 57.4 µM | 140 µM | 24.2 µM | 22.4 µM | 9.6 µM | 11.7 µM | 7.46 µM | 13.1 µM | 228 µM |  |  |  | 
22 | N#C/C(=C\c1ccccn1)c1nc2ccccc2o1 | > 20 µM |  | > 20 µM |  |  |  |  |  |  | > 20 µM |  |  |  |  |  | 23 µM (≈ 5.69 µg/mL)
23 | O=C1CN(/N=C/c2ccc([N+](=O)[O-])o2)C(=O)N1 [NITROFURANTOIN] | 7 µM |  | 21.3 µM | 22.8 µM | 29 µM |  |  | 6.74 µM | 7.27 µM | 2.34 µM | 4.44 µM | 1.86 µM |  |  |  | 
